From PubChem
KCNK9 block = KCNK9 potassium channel inhibitors, primary screen, HEK293 cells, thallium flux; AID 488922, 2010; FluxOR thallium flux fluorescence; hits give low values; Potassium channel subfamily K member 9 (Homo sapiens), Q9NPC2; B-score at 10 µM; 310,000 tested, 1.2% active;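 active = ratio B-score over 3 SD below the library mean, with starting fluorescence within 5 SD of its mean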;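 also: negative B-score means less thallium flux so channel inhibition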
KCNQ1 act = potentiators or activators of KCNQ1 channel, primary screen, cell-based, thallium flux, high-throughput. B-score at 10 µM. 310,000 tested, 0.35% active. AID 2648, 2010. Potassium voltage-gated channel subfamily KQT member 1 (Homo sapiens), P51787. CHO-K1 KCNQ1, thallium flux FluxOR fluorescence; hits give high values;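 active = fluorescence ratio B-score, a plate-corrected score, at least three library SD, with initial intensity B-score within 5 SD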
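Assay system: CHO-K1 cells stably expressing KCNQ1; Medium: assay buffer with matched DMSO; Also added: K+/Tl+ depolarizing stimulus; Dosing: single dose; Timing: dye 90 min, compound 20 min, room temperature; Measured by: kinetic FluxOR thallium fluorescence, 10-s 1-Hz baseline, 110-s post-stimulus read; Read-out: peak-minus-minimum fluorescence over initial fluorescence, negative-control normalized, B-scored.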
KCNQ1 block = inhibitors of human KCNQ1 channel, primary screen, cell-based, thallium flux, high-throughput | 310,000 tested, 1.3% active | Potassium voltage-gated channel subfamily KQT member 1 (Homo sapiens), P51787 | B-score at 10 µM | CHO-K1 KCNQ1, FluxOR thallium flux fluorescence; hits give high values;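 active = compounds whose thallium flux B-score, printed positive for inhibition, exceeds three library SD while starting fluorescence stays within three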;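 also: channel opened by potassium depolarization with thallium stimulus after 20 min compound exposure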
KCNK3 inh = human KCNK3 channel inhibitors, primary screen, CHO cells, FluxOR thallium flux, B-score. Potassium channel subfamily K member 3 (Homo sapiens), O14649. FluxOR fluorescence; hits give low values. B-score at 10 µM. 340,000 tested, 0.84% active. AID 602410, 2012;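 active = B-score under library mean minus 4 SD, starting fluorescence ratio at most library mean plus 5 SD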;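 also: more negative B-score means stronger inhibition of thallium flux through KCNK3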
Kir21 block = inhibitors of mouse Kir2.1 inward-rectifier potassium channel; B-score at 10 µM; 310,000 tested, 0.85% active; HEK293-Kir2.1, FluxOR thallium flux fluorescence; hits give low values; Inward rectifier potassium channel 2 (Mus musculus), P35561;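 active = fluorescence ratio B-score at or below minus 3 SD of library scores, with starting-brightness B-score within 2 SD, cut at about -4.2 in these data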;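 also: channel flux triggered by added potassium and thallium sulfate stimulus; B-score of peak minus minimum fluorescence over baseline after thallium stimulus; more negative B-score means stronger Kir2.1 block with less thallium influx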
hERG rescue = hERG rescue from dofetilide block, primary screen, cell-based, CHO-hERG, FluxOR thallium flux, dofetilide IC70 | 310,000 tested, 0.51% active | activation (rescue from dofetilide block), less the hit threshold, % at 10 µM | dofetilide IC70 present;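 active = activation above the mean of controls blocked by dofetilide plus 5 SD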;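 also: thallium influx through hERG after potassium depolarization seen as dye fluorescence rise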
Each line names hits and unclear results; the compound was inactive in the other large screens. Hits are enriched below; roughly 3.7% of the tested compounds scored in any of these assays.

COc1ccc(N2CCN(CC(O)COCCOc3ccc(Br)cc3)CC2)cc1 (stereo not drawn)	Kir21 block -4.3
CCCCn1c(NC(=O)c2ccc(Br)o2)c(S(=O)(=O)c2ccccc2)c2nc3ccccc3nc21	KCNQ1 block 12
CCCc1nc(SCC(=O)N2CCc3ccccc3C2)c2ccccc2n1	Kir21 block -5.6
COc1ccc(Cl)cc1C(=O)CSc1nc(N)cc(N)n1	Kir21 block -4.72
COc1ccc(C(C[N+](=O)[O-])c2c(-c3ccccc3)cc3ccccn23)cc1 (stereo not drawn)	KCNQ1 block 8
CCOc1cc(CNCCO)cc(Br)c1OCc1cccs1	Kir21 block -12.6
Cc1ccc([C@@H]2CC=C(C(=O)O)[C@H](c3ccccc3F)N2S(=O)(=O)c2ccccc2C)cc1	none (no result: KCNK9 block, KCNQ1 act, KCNQ1 block, Kir21 block, hERG rescue)
C=CCn1c(SCC(=O)c2ccc(OC)cc2)nnc1-c1ccc2c(c1)OCO2	none
COc1ccc(N2CC(C(=O)N3CCN(C(=O)c4ccco4)CC3)CC2=O)cc1 (stereo not drawn)	none
Cn1c(CNC(=O)c2ccccc2F)nnc1SCc1nc2ccccc2c(=O)[nH]1	hERG rescue 6.8 (no result: KCNK3 inh)
COc1ccc(NS(=O)(=O)c2cccc(C(=O)NCc3ccco3)c2)cc1	none
COCCNC(=O)C12CC3CC(C1)CC(c1ccccc1)(C3)C2	none
CCc1nc(SCC(=O)NC2CC2)c2c(C)c(C)sc2n1	none
CCCNC(=O)c1csc(Nc2cccc3ccccc23)n1	KCNK9 block -8
CC(C)CCN(N=O)[C@@H](Cc1ccccc1)CN(N=O)[C@@H](Cc1ccccc1)CN(C)N=O	none
Cn1c(CNc2cccc(Cl)c2)nnc1SCC(=O)OC1CCCCC1	Kir21 block -4.2
CCOc1cc(CNCc2cccs2)cc(Br)c1OCC	Kir21 block -5.59
O=[N+]([O-])c1cccc(/C=N/Nc2nc(N3CCOCC3)nc(N3CCOCC3)n2)c1	none
COc1ccccc1OCC(O)Cn1c(=N)n(Cc2ccccc2)c2ccccc21 (stereo not drawn)	Kir21 block -4.6
O=C(NCC1COc2ccccc2O1)C1C2C=CC3(CN(Cc4ccccc4Cl)C(=O)C13)O2 (stereo not drawn)	none
CC(Sc1ccsc1[N+](=O)[O-])C(=O)NCc1ccco1 (stereo not drawn)	KCNK9 block -7.7
CC1=C(C(=O)Nc2cc(C(=O)N3CCN(c4cccc(C)c4C)CC3)ccc2C)SCCO1	none
COc1ccc(-n2c(-c3ccc(Cl)cc3)c[n+]3c2CCc2ccccc2-3)cc1	KCNQ1 block 11
COc1ccc(NC(=O)N2CCCc3cc(C)ccc32)c(OC)c1	none
C=C(C)COc1ccc(-c2[nH]ncc2Oc2ccccc2OC)c(O)c1	none
COc1ccccc1NC(=O)c1ccc(Cl)c(S(=O)(=O)NCc2ccco2)c1	none (no result: KCNK9 block, KCNQ1 act, KCNQ1 block, Kir21 block, hERG rescue)
O=C(N/N=C/c1sc(N2CCOCC2)nc1-c1ccccc1)c1ccc(O)cc1	KCNQ1 block 7
CCC/C=C(\CCC)C(NC(=O)c1ccc(C(F)(F)F)cc1)c1ccccc1 (stereo not drawn)	KCNQ1 block 6 (no result: KCNK3 inh)
C=CCn1c(O)c(N=NC(=S)Nc2ccccc2F)c2ccccc21	KCNQ1 act 48, hERG rescue 102
O=C(Nc1ccc(Cl)cc1)Nc1nnc(-c2ccncc2)s1	none
CCOC(=O)CNC1CC(=O)N(c2cccc(Cl)c2)C1=O (stereo not drawn)	hERG rescue 5.3
Cc1ccn(C(C)CC(=O)Nc2ccc(-c3ccno3)cc2)n1 (stereo not drawn)	none
COc1cc(OC)cc(C(=O)NC(=S)N2CCCCCC2)c1	hERG rescue 10
CCC(C)NC(=O)CCc1c(C)nc2c(c(C)nn2-c2ccccc2)c1C (stereo not drawn)	none
C/C(=N\NC(=O)c1nnn(-c2nonc2N)c1CN(C)c1ccccc1)c1ccccn1	KCNK9 block -7.6
O=C(c1ccc2c(c1)OCO2)C1CCCN(C(=O)NCc2ccccc2)C1 (stereo not drawn)	none
CC1CCCN(CC(O)CN2CCN(CC(O)CN3CCCC(C)C3)C(C)C2)C1 (stereo not drawn)	none (no result: KCNK9 block, KCNQ1 act, KCNQ1 block, Kir21 block, hERG rescue)
O=C(NCCO)N1c2ccccc2Sc2ccccc21	none
CC1CN(C(=O)c2cccc(S(=O)(=O)N3CCN(c4ccc(F)cc4)CC3)c2)CC(C)O1 (stereo not drawn)	none
